Data as given in ChEMBL document CHEMBL1136545, “Novel thieno oxazine analogues as antihyperglycemic and lipid modulating agents” (2003).
The source made the active and inactive calls. No cut-off for these calls is given here.

Assays:
[1] = biological target: T1, Peroxisome proliferator-activated receptor gamma (Homo sapiens) (UniProt P37231); test: Compound was tested for activation of peroxisome proliferator-activated receptor gamma activity at 1 uM concentration by transactivation assay
T1 sequence (whole entry): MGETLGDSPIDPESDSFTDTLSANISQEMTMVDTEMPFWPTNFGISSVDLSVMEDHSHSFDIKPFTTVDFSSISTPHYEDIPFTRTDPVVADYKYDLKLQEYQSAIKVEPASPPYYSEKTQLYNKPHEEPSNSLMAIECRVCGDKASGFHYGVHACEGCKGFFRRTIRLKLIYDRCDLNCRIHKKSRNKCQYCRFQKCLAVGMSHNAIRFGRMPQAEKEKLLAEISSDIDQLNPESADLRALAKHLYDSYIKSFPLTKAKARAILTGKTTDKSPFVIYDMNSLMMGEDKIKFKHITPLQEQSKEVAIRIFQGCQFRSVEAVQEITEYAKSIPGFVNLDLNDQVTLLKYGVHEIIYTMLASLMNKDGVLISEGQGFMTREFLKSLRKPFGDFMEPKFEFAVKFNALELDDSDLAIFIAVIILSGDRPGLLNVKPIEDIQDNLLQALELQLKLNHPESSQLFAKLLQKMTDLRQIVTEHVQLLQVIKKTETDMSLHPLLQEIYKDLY
Procedure, shortened: (§1)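 Cell-based PPAR transactivation assay, with receptor activity expressed as fold activation. Each compound was tested at a single concentration, which differed between the PPARα and PPARγ arms.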

[2] = biological target: T2, Peroxisome proliferator-activated receptor alpha (Homo sapiens) (UniProt Q07869); test: Compound was tested for activation of peroxisome proliferator-activated receptor alpha activity at 50 uM concentration by transactivation assay; procedure, shortened: as §1
T2 sequence (whole entry): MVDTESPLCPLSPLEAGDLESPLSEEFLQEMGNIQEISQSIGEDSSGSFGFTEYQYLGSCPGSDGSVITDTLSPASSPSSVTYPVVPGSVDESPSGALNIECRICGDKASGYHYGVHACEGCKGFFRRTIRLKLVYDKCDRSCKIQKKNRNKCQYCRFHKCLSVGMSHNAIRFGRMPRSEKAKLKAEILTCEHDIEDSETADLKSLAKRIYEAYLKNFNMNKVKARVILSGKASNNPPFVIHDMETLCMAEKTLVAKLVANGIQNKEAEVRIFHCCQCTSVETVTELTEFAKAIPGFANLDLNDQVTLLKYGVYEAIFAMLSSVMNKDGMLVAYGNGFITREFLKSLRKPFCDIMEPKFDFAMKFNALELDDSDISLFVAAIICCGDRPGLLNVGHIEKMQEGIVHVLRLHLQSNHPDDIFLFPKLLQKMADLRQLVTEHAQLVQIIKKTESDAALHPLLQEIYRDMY

Mus musculus [3] = test: Percentage reduction of triglyceride (TG) in db/db mice at 3 mg/kg; format: functional
Procedure, shortened: (§2)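 db/db mice were dosed orally at 3 mg/kg for 6 days. Plasma glucose and triglyceride were then measured, and each value is the percentage reduction.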

Mus musculus [4] = test: Percentage reduction of plasma glucose (PG) in db/db mice at 3 mg/kg; format: functional; procedure, shortened: as §2
Mus musculus [5] = test: Percentage reduction of plasma glucose (PG) in db/db mice at 3 mg/kg; No effect; format: functional, organism-based; parameters: dose 3 mg/kg; procedure, shortened: as §2
Mus musculus [6] = test: Percentage reduction of triglyceride (TG) in db/db mice at 3 mg/kg; No effect; format: functional, organism-based; parameters: dose 3 mg/kg; procedure, shortened: as §2

O=C(O)Cc1ccc(OCCN2C(=O)COc3ccsc32)cc1
Activity [1]: 14
Activity [2]: 5
Reduction (Mus musculus [3]): 43%
Reduction (Mus musculus [4]): 39%

O=C(O)Cc1cc(Br)c(OCCN2C(=O)COc3ccsc32)c(Br)c1
Activity [1]: 15
Activity [2]: 2
Reduction (Mus musculus [3]): 15%
Reduction (Mus musculus [4]): 43%

CCOC(Cc1ccc(OCCN2C(=O)COc3ccsc32)c(C)c1)C(=O)O (stereo not given)
Activity [1]: 18
Activity [2]: 1.5
Reduction (Mus musculus [3]): 19%
Reduction (Mus musculus [4]): 52%

O=C(O)Cc1ccc(OCCN2C(=O)COc3ccsc32)c(Br)c1
Activity [1]: 8
Activity [2]: 1.3
Reduction (Mus musculus [3]): 14%
Reduction (Mus musculus [4]): 21%

CCOC(Cc1ccc(OCCN2C(=O)COc3ccsc32)c(Br)c1)C(=O)O (stereo not given)
Activity [1]: 1.2
Activity [2]: 8
Reduction (Mus musculus [3]): 62%
Reduction (Mus musculus [5]): inactive

CCOC(Cc1ccc(OCCN2C(=O)COc3ccsc32)c(OC)c1)C(=O)O (stereo not given)
Activity [1]: 1.2
Reduction (Mus musculus [6]): inactive
Activity [2]: 0.5
Reduction (Mus musculus [5]): inactive

CCOC(Cc1cc(Br)c(OCCN2C(=O)COc3ccsc32)c(Br)c1)C(=O)O (stereo not given)
Activity [1]: 1.6
Activity [2]: 5
Reduction (Mus musculus [3]): 48%
Reduction (Mus musculus [5]): inactive

O=C(O)Cc1ccc(OCCCN2C(=O)COc3ccsc32)cc1
Activity [1]: 5
Reduction (Mus musculus [6]): inactive
Activity [2]: 0.5
Reduction (Mus musculus [4]): 14%

CCOC(Cc1ccc(OCCN2C(=O)COc3ccsc32)c(Cl)c1)C(=O)O (stereo not given)
Activity [1]: 7
Activity [2]: 2.5
Reduction (Mus musculus [3]): 27%
Reduction (Mus musculus [4]): 21%

CCOC(Cc1ccc(OCCN2C(=O)COc3ccsc32)cc1)C(=O)O (stereo not given)
Activity [1]: 16
Activity [2]: 8
Reduction (Mus musculus [3]): 56%
Reduction (Mus musculus [4]): 47%
